How the values were obtained:
[1] = target: PI3-kinase p110-delta/p85-alpha (Homo sapiens, UniProt O00329); assay: Inhibition of human full length PI3K p110delta/p85 alpha using PIP2/ATP as substrate after 30 mins by TR-FRET assay
[2] = target: Phosphatidylinositol 4,5-bisphosphate 3-kinase catalytic subunit gamma isoform (Homo sapiens, UniProt P48736); assay: Inhibition of human full length PI3Kgamma using PIP2/ATP as substrate after 30 mins by TR-FRET assay
[3] = target: PI3-kinase p110-alpha/p85-alpha (Homo sapiens, UniProt P42336); assay: Inhibition of human full length PI3K p110alpha/p85 alpha using PIP2/ATP as substrate after 30 mins by TR-FRET assay
[4] = Drug metabolism in human hepatocytes assessed as formation of oxidative metabolite of pyrimidine moiety; format: ADME, cell-based, Hepatocyte
[5] = Permeability from basolateral to apical side in human Caco2 cells; format: ADME, cell-based; conditions: Caco-2, read-out: permeability
[6] = Permeability from apical to basolateral side in human Caco2 cells; format: ADME, cell-based; conditions: Caco-2, read-out: permeability
[7] = Volume of distribution at steady state in Sprague-Dawley rat plasma at 1 mg/kg, iv administered via infusion over 30 mins measured over 24 hrs by LC/MS/MS analysis; format: ADME, organism-based; conditions: read-out: Vdss
In short: (§1)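 Single intravenous dose of 1 mg/kg. Half-life, mean residence time and steady-state volume of distribution were taken from the iv arm. Values are mean ± SD, n=3 animals per route.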

[8] = Clearance in Sprague-Dawley rat at 1 mg/kg, iv administered via infusion over 30 mins measured over 24 hrs by LC/MS/MS analysis; format: ADME, organism-based; conditions: in vivo
[9] = Oral bioavailability in Sprague-Dawley rat plasma at 5 mg/kg administered via gavage by LC/MS/MS analysis; format: ADME, organism-based
In short: (§2)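 Oral dose of 5 mg/kg, formulated in 5% ethanol, 50% PEG 300 and 45% water. Bioavailability was referenced to the separate 1 mg/kg intravenous arm. Values are mean ± SD, n=3 animals per route.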

[10] = Volume of distribution at steady state in rhesus monkey at 1 mg/kg, iv administered via infusion over 30 mins measured over 24 hrs by LC/MS/MS analysis; format: ADME, organism-based, Macaca mulatta; conditions: in vivo, read-out: Vdss; in short: as §1
[11] = tested on: ZR-75-1; assay: Growth inhibition of PTEN-deficient human ZR-75-1 cells after 72 hrs by Celltiter-Glo reagent based assay; format: functional; conditions: ZR-75-1, 72 h
[12] = Mean residence time in cynomolgus monkey plasma at 1 mg/kg, iv administered via infusion over 30 mins measured over 24 hrs by LC/MS/MS analysis; format: ADME, organism-based, Macaca fascicularis; in short: as §1
[13] = Oral bioavailability in Beagle dog plasma at 5 mg/kg administered via gavage by LC/MS/MS analysis; format: ADME, organism-based, Canis lupus familiaris; in short: as §2
[14] = Unbound fraction in rhesus monkey plasma; format: ADME, cell-free, Macaca mulatta
[15] = tested on: Mus musculus; assay: In vivo inhibition of PI3Kbeta in CB17 SCID mouse xenografted with human PTEN-deficient androgen responsive LNCAP cells assessed as inhibition of AKT1 phosphorylation at Serine 473 at […] administered by oral gavage and measured after 8 hrs; format: functional
[16] = Apparent terminal half life in Sprague-Dawley rat plasma at 1 mg/kg, iv administered via infusion over 30 mins measured over 24 hrs by LC/MS/MS analysis; format: ADME, organism-based; conditions: read-out: betat1/2(app) (converted); in short: as §1
[17] = tested on: Mus musculus; assay: In vivo inhibition of PI3Kbeta in CB17 SCID mouse xenografted with human PTEN-deficient androgen responsive LNCAP cells assessed as inhibition of AKT1 phosphorylation at Serine 473 at 15 mg/kg administered by oral gavage and measured after 2 hrs; format: functional
[18] = Clearance in Beagle dog plasma at 1 mg/kg, iv administered via infusion over 30 mins measured over 24 hrs by LC/MS/MS analysis; format: ADME, organism-based, Canis lupus familiaris; in short: as §1
[19] = tested on: LNCaP; assay: Antitumor activity against human PTEN-deficient androgen responsive LNCAP cells xenografted in CB17 SCID mouse administered by oral gavage twice daily for 14 days; format: functional; conditions: 336 h, read-out: MED
In short: (§3)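 Mice bearing LNCaP tumours were dosed at 15, 7.5 and 3 mg/kg twice a day. Tumour volume (mm3) was measured twice a week throughout. Growth inhibition was calculated after the final dose for each dose group.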

[20] = tested on: A498; assay: Growth inhibition of human A498 cells harboring PI3Kbeta mutant after 72 hrs by Celltiter-Glo reagent based assay; format: functional; conditions: A498, 72 h
[21] = Inhibition of human CYP450; format: ADME
In short: (§4)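 Measured in binding assays against major human CYP450 enzymes and hERG.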

[22] = Mean residence time in Beagle dog plasma at 1 mg/kg, iv administered via infusion over 30 mins measured over 24 hrs by LC/MS/MS analysis; format: ADME, organism-based, Canis lupus familiaris; in short: as §1
[23] = Unbound fraction in cynomolgus monkey plasma; format: ADME, cell-free, Macaca fascicularis
[24] = Unbound fraction in Beagle dog plasma; format: ADME, cell-free, Canis lupus familiaris
[25] = tested on: LNCaP; assay: Antitumor activity against human PTEN-deficient androgen responsive LNCAP cells xenografted in CB17 SCID mouse assessed as tumor growth inhibition at […] administered by oral gavage twice daily for 14 days; format: functional; conditions: 336 h, read-out: TGI
[26] = tested on: LNCaP; assay: Growth inhibition of PTEN-deficient human LNCAP cells after 72 hrs by Celltiter-Glo reagent based assay; format: functional
[27] = Mean residence time in Sprague-Dawley rat plasma at 1 mg/kg, iv administered via infusion over 30 mins measured over 24 hrs by LC/MS/MS analysis; format: ADME, organism-based; in short: as §1
[28] = Apparent terminal half life in cynomolgus monkey plasma at 1 mg/kg, iv administered via infusion over 30 mins measured over 24 hrs by LC/MS/MS analysis; format: ADME, organism-based, Macaca fascicularis; conditions: read-out: betat1/2(app) (converted); in short: as §1
[29] = Clearance in cynomolgus monkey plasma at 1 mg/kg, iv administered via infusion over 30 mins measured over 24 hrs by LC/MS/MS analysis; format: ADME, organism-based, Macaca fascicularis; in short: as §1
[30] = Unbound fraction in Sprague-Dawley rat plasma; format: ADME, cell-free
[31] = Oral bioavailability in cynomolgus monkey plasma at 5 mg/kg administered via gavage by LC/MS/MS analysis; format: ADME, organism-based, Macaca fascicularis; in short: as §2
[32] = Mean residence time in rhesus monkey plasma at 1 mg/kg, iv administered via infusion over 30 mins measured over 24 hrs by LC/MS/MS analysis; format: ADME, organism-based, Macaca mulatta; in short: as §1
[33] = tested on: PC-3; assay: Growth inhibition of PTEN-deficient human PC3 cells after 72 hrs by Celltiter-Glo reagent based assay; format: functional; conditions: PC-3, 72 h
[34] = tested on: MDA-MB-415; assay: Growth inhibition of PTEN-deficient human MDA-MB-415 cells after 72 hrs by Celltiter-Glo reagent based assay; format: functional; conditions: MDA-MB-415, 72 h
[35] = tested on: LNCaP; assay: Antitumor activity against human PTEN-deficient androgen responsive LNCAP cells xenografted in CB17 SCID mouse assessed as tumor growth inhibition at 15 mg/kg administered by oral gavage twice daily for 14 days; format: functional; conditions: 336 h, read-out: TGI; in short: as §3
[36] = Inhibition of PI3Kbeta mutant in PTEN-deficient human A498 cells assessed decrease in AKT1 phosphorylation at Ser473 after 2 hrs; conditions: A498, 2 h
[37] = target: Voltage-gated inwardly rectifying potassium channel KCNH2 (Homo sapiens, UniProt Q12809); assay: Inhibition of human ERG; in short: as §4
[38] = Clearance in rhesus monkey plasma at 1 mg/kg, iv administered via infusion over 30 mins measured over 24 hrs by LC/MS/MS analysis; format: ADME, organism-based, Macaca mulatta; in short: as §1
[39] = Volume of distribution at steady state in Beagle dog plasma at 1 mg/kg, iv administered via infusion over 30 mins measured over 24 hrs by LC/MS/MS analysis; format: ADME, organism-based, Canis lupus familiaris; conditions: read-out: Vdss; in short: as §1
[40] = Apparent terminal half life in Beagle dog plasma at 1 mg/kg, iv administered via infusion over 30 mins measured over 24 hrs by LC/MS/MS analysis; format: ADME, organism-based, Canis lupus familiaris; conditions: read-out: betat1/2(app) (converted); in short: as §1
[41] = Clearance in Sprague-Dawley rat plasma at 1 mg/kg, iv administered via infusion over 30 mins measured over 24 hrs by LC/MS/MS analysis; format: ADME, organism-based; in short: as §1
[42] = Apparent terminal half life in rhesus monkey plasma at 1 mg/kg, iv administered via infusion over 30 mins measured over 24 hrs by LC/MS/MS analysis; format: ADME, organism-based, Macaca mulatta; conditions: read-out: betat1/2(app) (converted); in short: as §1
[43] = tested on: LNCaP; assay: Antitumor activity against human PTEN-deficient androgen responsive LNCAP cells xenografted in CB17 SCID mouse assessed as tumor growth inhibition at 3 mg/kg administered by oral gavage twice daily for 14 days; format: functional; conditions: 336 h, read-out: TGI; in short: as §3
[44] = Volume of distribution at steady state in cynomolgus monkey at 1 mg/kg, iv administered via infusion over 30 mins measured over 24 hrs by LC/MS/MS analysis; format: ADME, organism-based, Macaca fascicularis; conditions: in vivo, read-out: Vdss; in short: as §1

Phosphatidylinositol 4,5-bisphosphate 3-kinase catalytic subunit gamma isoform, sequence (P48736 whole entry, canonical isoform): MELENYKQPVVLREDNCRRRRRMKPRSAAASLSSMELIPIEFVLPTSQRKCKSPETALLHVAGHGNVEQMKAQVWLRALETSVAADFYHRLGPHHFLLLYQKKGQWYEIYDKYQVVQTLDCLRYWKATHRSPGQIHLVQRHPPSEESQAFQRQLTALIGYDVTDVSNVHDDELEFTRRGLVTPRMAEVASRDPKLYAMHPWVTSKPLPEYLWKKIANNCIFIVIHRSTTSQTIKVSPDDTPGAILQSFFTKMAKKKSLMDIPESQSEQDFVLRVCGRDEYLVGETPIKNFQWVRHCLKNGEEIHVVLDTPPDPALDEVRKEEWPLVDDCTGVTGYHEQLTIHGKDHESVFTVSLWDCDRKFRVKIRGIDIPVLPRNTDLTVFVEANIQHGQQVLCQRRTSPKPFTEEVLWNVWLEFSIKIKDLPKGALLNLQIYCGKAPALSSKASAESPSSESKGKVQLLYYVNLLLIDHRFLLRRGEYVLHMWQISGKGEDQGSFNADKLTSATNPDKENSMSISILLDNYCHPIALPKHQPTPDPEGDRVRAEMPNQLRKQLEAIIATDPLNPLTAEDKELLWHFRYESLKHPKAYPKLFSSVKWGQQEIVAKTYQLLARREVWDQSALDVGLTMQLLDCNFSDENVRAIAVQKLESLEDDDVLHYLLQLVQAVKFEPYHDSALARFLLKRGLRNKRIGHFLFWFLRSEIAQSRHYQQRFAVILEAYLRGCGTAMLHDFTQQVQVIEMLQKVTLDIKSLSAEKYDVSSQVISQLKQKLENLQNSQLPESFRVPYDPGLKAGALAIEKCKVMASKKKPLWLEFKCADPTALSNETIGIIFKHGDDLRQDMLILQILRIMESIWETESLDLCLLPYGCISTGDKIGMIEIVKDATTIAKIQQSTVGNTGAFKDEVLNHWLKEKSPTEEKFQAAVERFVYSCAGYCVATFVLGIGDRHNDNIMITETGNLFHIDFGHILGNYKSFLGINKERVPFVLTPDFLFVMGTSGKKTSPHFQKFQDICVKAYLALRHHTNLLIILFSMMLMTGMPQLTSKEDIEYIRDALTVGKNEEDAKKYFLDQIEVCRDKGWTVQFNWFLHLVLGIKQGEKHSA
PI3-kinase p110-alpha/p85-alpha, sequence (P27986 whole entry): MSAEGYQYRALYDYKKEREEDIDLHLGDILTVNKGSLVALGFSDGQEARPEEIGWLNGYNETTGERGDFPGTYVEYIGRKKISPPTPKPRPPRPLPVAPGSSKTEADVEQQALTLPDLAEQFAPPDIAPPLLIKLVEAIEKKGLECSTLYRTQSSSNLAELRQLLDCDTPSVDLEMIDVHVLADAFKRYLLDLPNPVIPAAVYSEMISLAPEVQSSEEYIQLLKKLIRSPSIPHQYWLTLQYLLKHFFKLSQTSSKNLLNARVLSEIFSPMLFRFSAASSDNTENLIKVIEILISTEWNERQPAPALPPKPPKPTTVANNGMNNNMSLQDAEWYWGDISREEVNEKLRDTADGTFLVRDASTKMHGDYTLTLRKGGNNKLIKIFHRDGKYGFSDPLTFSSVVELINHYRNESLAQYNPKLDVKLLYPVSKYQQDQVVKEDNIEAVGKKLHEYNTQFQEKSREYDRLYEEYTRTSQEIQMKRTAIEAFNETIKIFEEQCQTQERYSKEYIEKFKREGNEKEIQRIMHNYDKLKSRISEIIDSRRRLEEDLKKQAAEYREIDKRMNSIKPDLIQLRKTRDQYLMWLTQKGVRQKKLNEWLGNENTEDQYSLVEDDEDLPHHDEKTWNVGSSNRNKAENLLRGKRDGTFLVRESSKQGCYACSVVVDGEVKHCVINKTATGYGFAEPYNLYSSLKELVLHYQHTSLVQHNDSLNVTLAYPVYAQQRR
PI3-kinase p110-alpha/p85-alpha, sequence (P42336 whole entry): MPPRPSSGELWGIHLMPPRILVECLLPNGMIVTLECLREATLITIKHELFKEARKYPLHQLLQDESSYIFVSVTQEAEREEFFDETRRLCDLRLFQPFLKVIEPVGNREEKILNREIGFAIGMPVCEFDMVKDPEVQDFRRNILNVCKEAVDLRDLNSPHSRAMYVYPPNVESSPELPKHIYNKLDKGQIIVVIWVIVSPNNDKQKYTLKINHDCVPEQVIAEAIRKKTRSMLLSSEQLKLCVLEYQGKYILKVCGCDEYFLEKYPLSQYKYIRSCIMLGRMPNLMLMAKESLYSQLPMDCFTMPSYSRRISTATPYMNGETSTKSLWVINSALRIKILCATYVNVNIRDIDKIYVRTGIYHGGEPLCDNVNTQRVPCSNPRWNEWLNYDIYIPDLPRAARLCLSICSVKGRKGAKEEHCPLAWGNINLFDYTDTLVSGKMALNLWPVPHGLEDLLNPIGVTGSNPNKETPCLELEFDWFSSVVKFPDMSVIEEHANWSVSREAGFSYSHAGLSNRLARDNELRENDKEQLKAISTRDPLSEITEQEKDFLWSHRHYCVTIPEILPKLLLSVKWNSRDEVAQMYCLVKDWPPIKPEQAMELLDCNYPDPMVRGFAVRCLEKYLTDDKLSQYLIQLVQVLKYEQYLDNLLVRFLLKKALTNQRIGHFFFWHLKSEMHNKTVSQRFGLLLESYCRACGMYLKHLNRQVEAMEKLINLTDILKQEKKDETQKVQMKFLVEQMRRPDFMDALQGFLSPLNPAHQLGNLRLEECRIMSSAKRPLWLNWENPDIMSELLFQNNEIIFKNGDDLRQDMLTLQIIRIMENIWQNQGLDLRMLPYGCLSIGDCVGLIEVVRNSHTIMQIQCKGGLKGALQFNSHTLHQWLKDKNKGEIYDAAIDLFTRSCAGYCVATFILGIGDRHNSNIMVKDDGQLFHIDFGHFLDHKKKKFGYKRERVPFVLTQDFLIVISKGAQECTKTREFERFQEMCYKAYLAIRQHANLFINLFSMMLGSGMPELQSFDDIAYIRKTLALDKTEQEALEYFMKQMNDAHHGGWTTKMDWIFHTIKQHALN
PI3-kinase p110-delta/p85-alpha, sequence (P27986 whole entry, canonical isoform): as the sequence (P27986 whole entry) above
PI3-kinase p110-delta/p85-alpha, sequence (O00329 whole entry, canonical isoform): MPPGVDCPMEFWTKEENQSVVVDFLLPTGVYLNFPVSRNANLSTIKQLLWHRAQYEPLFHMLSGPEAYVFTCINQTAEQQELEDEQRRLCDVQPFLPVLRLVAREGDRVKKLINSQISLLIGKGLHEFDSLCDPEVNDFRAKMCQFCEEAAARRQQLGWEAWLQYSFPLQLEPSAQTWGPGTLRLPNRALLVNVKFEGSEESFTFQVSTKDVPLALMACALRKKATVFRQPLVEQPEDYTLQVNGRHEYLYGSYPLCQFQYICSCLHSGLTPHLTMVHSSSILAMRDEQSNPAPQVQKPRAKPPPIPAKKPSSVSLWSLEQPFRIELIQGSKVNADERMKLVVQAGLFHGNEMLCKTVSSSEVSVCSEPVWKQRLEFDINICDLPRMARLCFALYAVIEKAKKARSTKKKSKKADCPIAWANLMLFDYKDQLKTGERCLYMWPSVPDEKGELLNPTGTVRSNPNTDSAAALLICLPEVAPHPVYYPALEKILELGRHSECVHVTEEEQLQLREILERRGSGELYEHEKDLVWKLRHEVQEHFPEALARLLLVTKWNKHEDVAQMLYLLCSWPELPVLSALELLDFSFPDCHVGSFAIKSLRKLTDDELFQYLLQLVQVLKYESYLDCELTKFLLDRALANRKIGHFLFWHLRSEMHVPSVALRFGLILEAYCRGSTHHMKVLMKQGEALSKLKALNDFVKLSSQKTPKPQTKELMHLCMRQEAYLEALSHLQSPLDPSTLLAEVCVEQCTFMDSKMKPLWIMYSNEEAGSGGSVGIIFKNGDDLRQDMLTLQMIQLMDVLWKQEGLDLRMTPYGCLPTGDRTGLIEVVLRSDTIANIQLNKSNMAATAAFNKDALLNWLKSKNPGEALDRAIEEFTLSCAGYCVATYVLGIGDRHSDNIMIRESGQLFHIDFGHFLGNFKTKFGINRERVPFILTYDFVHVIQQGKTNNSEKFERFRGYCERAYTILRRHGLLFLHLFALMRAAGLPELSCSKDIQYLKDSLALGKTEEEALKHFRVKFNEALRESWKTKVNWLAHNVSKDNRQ

C[C@H](Nc1ncnc(N)c1C#N)c1nc2cccc(Cl)c2c(=O)n1-c1ccccc1
IC50 [1]: 0.34 nM | IC50 [2]: 154 nM | IC50 [3]: 2030 nM

C[C@H](Nc1nc(N)nc(N)c1Cl)c1nc2cccc(Cl)c2c(=O)n1-c1ccon1
IC50 [2]: 499 nM

CC[C@H](Nc1ncnc2[nH]cnc12)c1nc2cccc(F)c2c(=O)n1-c1ccc(O)cc1
IC50 [1]: 14 nM | IC50 [2]: 4300 nM | IC50 [3]: 1600 nM

C[C@H](Nc1nc(N)nc(N)c1C#N)c1nc2cccc(Cl)c2c(=O)n1-c1cc[nH]n1
Drug metabolism [4]: Metabolite_Notdetected | IC50 [2]: 54 nM

C[C@H](Nc1nc(N)nc(N)c1Cl)c1nc2cccc(Cl)c2c(=O)n1-c1cc[nH]n1
Papp B→A [5]: 19.6 ×10⁻⁶ cm/s | Papp A→B [6]: 1.1 ×10⁻⁶ cm/s | Vd [7]: 1.29 L/kg | clearance [8]: 23.8 mL/min/kg | bioavailability [9]: 26%

N#Cc1c(N)nc(N)nc1N[C@H](c1nc2c(Cl)cc(F)cc2c(=O)n1-c1cc[nH]n1)C1CC1
Papp B→A [5]: 17.3 ×10⁻⁶ cm/s | Papp A→B [6]: 1.5 ×10⁻⁶ cm/s | Vd [7]: 0.22 L/kg | clearance [8]: 1.17 mL/min/kg | bioavailability [9]: 12%

C[C@H](Nc1nc(N)nc(N)c1Cl)c1nc2c(Cl)cc(F)cc2c(=O)n1-c1cc[nH]n1
Vd [10]: 1.88 L/kg | GI50 [11]: 2 nM | MRT [12]: 6.28 h | bioavailability [13]: 90.4% | fraction unbound [14]: 0.0333 | inhibition in vivo at […] [15]: 64% | half-life [16]: 161 min | inhibition in vivo at 15 mg/kg [17]: 64% | clearance [18]: 4.17 mL/min/kg | minimal effective dose [19]: 7.5 mg/kg | Papp B→A [5]: 21.7 ×10⁻⁶ cm/s | GI50 [20]: 80 nM | IC50 [21]: > 25 µM | MRT [22]: 4.7 h | fraction unbound [23]: 0.0305 | fraction unbound [24]: 0.0196 | inhibition in vivo at […] [25]: 65% | GI50 [26]: 38 nM | MRT [27]: 1.97 h | half-life [28]: 298 min | clearance [29]: 4 mL/min/kg | fraction unbound [30]: 0.0085 | bioavailability [31]: 68.6% | MRT [32]: 4.54 h | GI50 [33]: 120 nM | Papp A→B [6]: 5.7 ×10⁻⁶ cm/s | Vd [7]: 0.52 L/kg | clearance [8]: 4.33 mL/min/kg | GI50 [34]: 12 nM | inhibition in vivo at 15 mg/kg [35]: 73% | EC50 [36]: 5.6 nM | IC50 [37]: > 25 µM | clearance [38]: 6.83 mL/min/kg | Vd [39]: 1.14 L/kg | half-life [40]: 235 min | bioavailability [9]: 66 to 66.4% | clearance [41]: 4.33 mL/min/kg | half-life [42]: 217 min | inhibition in vivo at 3 mg/kg [43]: 42% | Vd [44]: 1.5 L/kg

N#Cc1c(N)nc(N)nc1N[C@H](c1nc2cccc(Cl)c2c(=O)n1-c1cc[nH]n1)C1CC1
Drug metabolism [4]: Metabolite_Notdetected | IC50 [2]: 199 nM

C[C@H](Nc1ncnc(N)c1C#N)c1nc2cccc(Cl)c2c(=O)n1-c1ccc(O)cc1
IC50 [2]: 187 nM

Nc1nc(N)c(Cl)c(N[C@H](c2nc3cccc(Cl)c3c(=O)n2-c2cc[nH]n2)C2CC2)n1
Papp B→A [5]: 11.8 ×10⁻⁶ cm/s | Drug metabolism [4]: Metabolite_Detected | IC50 [2]: 4150 nM | Papp A→B [6]: 2.2 ×10⁻⁶ cm/s | Vd [7]: 0.83 L/kg | clearance [8]: 9.67 mL/min/kg | bioavailability [9]: 42%

N#Cc1c(N[C@H](c2nc3c(Cl)cc(F)cc3c(=O)n2-c2cc[nH]n2)C2CC2)nc(N)nc1C(F)F
IC50 [3]: 756 nM

— ChEMBL document CHEMBL4004819, “Discovery of a Phosphoinositide 3-Kinase (PI3K) β/δ Inhibitor for the Treatment of Phosphatase and Tensin Homolog (PTEN) Deficient Tumors: Building PI3Kβ Potency in a PI3Kδ-Selective Template by Targeting Nonconserved Asp856” (J Med Chem, 2017)
